Results taken from ChEMBL document CHEMBL1140448 (J Med Chem, 2005).

What was measured:
Rattus norvegicus [1] = organism: Rattus norvegicus; assay: Percent inhibition on GH release from rat pituitary cells; format: functional, Pituitary gland cell; design: concentration or dose not given beside the values
Outline: (§1)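 Anterior pituitaries from female Wistar rats (180-200 g) dispersed with dispase. Cells seeded at (0.5-5) × 10^5 per well in MEM with 10% FCS and attached at least 3 days. Then 4 h incubation with or without analogue plus 10 nM GHRH, four dishes per group. Rat GH and PRL measured by commercial assay; response given as % change versus untreated control dishes.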

Rattus norvegicus [2] = organism: Rattus norvegicus; assay: Percent inhibition on PRL release from rat pituitary cells; format: functional, Pituitary gland cell; design: concentration or dose not given beside the values; outline: as §1
[3] = molecular target: Somatostatin receptor type 2 (Homo sapiens, UniProt P30874); assay: Inhibitory concentration against human somatostatin receptor type 2 in CC531 cells; format: cell-based
Outline: (§2)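 Competitive binding on membranes (25-50 µg protein) from stably transfected cells expressing one human sst subtype: CC531 for sst2, CHO-K1 for sst3 and sst5. Stopped with ice-cold Hepes buffer pH 7.6 and centrifuged; washed pellet γ-counted. Nonspecific binding taken with 1 µM unlabeled SRIF analogue.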

[4] = molecular target: Somatostatin receptor type 3 (Homo sapiens, UniProt P32745); assay: Inhibitory concentration against human somatostatin receptor type 3 in CHO-K1 cells; format: cell-based; outline: as §2
Rattus norvegicus [5] = organism: Rattus norvegicus; assay: Inhibitory concentration on GH release from rat pituitary cells; format: functional, cell-based; settings: Pituitary gland cell; outline: as §1
Rattus norvegicus [6] = organism: Rattus norvegicus; assay: Inhibitory concentration on PRL release from rat pituitary cells; format: functional, cell-based; settings: Pituitary gland cell; outline: as §1
[7] = molecular target: Somatostatin receptor type 5 (Homo sapiens, UniProt P35346); assay: Inhibitory concentration against human somatostatin receptor type 5 in CHO-K1 cells; format: cell-based; outline: as §2
Chain of Somatostatin receptor type 5 (P35346 whole entry): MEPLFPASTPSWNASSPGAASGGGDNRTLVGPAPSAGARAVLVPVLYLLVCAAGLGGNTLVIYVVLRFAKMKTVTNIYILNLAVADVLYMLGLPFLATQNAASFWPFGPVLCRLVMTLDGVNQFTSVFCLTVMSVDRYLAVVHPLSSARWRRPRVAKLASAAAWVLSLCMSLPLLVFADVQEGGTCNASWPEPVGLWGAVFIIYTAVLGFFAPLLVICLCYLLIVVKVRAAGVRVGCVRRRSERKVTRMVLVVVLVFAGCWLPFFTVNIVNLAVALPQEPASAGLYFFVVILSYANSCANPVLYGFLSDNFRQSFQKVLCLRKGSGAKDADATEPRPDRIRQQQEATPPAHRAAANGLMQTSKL

Chain of Somatostatin receptor type 2 (P30874 whole entry): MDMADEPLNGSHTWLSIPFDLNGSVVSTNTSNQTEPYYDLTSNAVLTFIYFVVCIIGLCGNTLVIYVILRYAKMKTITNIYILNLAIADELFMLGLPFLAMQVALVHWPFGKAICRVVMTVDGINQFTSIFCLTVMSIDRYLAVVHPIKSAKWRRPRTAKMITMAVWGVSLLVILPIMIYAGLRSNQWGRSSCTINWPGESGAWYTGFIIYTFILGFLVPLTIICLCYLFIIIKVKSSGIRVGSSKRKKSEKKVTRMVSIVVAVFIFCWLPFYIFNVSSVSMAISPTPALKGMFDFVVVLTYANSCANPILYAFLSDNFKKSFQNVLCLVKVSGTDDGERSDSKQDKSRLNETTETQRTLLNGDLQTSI
Chain of Somatostatin receptor type 3 (P32745 whole entry): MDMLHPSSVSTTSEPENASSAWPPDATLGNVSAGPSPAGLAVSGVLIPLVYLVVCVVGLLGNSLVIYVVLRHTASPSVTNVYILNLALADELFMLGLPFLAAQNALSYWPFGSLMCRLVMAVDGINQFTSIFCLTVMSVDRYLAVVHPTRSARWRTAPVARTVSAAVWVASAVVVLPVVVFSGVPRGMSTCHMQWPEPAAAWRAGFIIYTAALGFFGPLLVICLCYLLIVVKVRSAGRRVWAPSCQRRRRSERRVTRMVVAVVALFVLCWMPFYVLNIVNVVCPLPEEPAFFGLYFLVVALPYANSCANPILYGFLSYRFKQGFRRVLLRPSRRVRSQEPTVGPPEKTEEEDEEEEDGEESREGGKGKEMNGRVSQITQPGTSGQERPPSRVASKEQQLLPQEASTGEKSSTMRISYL

IC50 [3] | IC50 [4] | IC50 (Rattus norvegicus [5]) | IC50 (Rattus norvegicus [6]) | IC50 [7] | Compound | Inhibition (Rattus norvegicus [1]) | Inhibition (Rattus norvegicus [2])
– | – | – | – | – | CC(C)[C@@H]1NC(=O)[C@H](CCCCN)NC(=O)[C@@H](Cc2c[nH]c3ccccc23)NC(=O)[C@H](Cc2ccc(O)cc2)NC(=O)[C@@H](NC(=O)[C@H](N)Cc2ccc(N)cc2)CSSC[C@@H](C(=O)N[C@@H](CC(=O)O)C(N)=O)NC1=O [listing 1 of 2 here] | 41% | -9%
1.4 nM | > 1000 nM | 0.1 nM | 0.1 nM | – | CC(C)[C@@H]1NC(=O)[C@H](CCCCN)NC(=O)[C@@H](Cc2c[nH]c3ccccc23)NC(=O)[C@H](Cc2ccc(O)cc2)NC(=O)[C@@H](NC(=O)[C@H](N)Cc2ccc(N)c(I)c2)CSSC[C@@H](C(=O)N[C@H](C(N)=O)[C@@H](C)O)NC1=O [listing 1 of 2 here] | – | –
– | – | – | – | – | CC(C)[C@@H]1NC(=O)[C@H](CCCCN)NC(=O)[C@@H](Cc2c[nH]c3ccccc23)NC(=O)[C@H](Cc2ccc(O)cc2)NC(=O)[C@@H](NC(=O)[C@H](N)Cc2ccc(N)cc2)CSSC[C@@H](C(=O)N[C@H](CC(=O)O)C(N)=O)NC1=O [listing 1 of 2 here] | 18% | 11%
1.1 nM | > 1000 nM | – | > 100 nM | 30 nM | CC(C)[C@@H]1NC(=O)[C@H](CCCCN)NC(=O)[C@@H](Cc2c[nH]c3ccccc23)NC(=O)[C@H](Cc2ccc(O)cc2)NC(=O)[C@@H](NC(=O)[C@H](N)Cc2ccc(N)cc2)CSSC[C@@H](C(=O)N[C@H](CC(=O)O)C(N)=O)NC1=O [listing 2 of 2 here] | – | –
6.2 nM | > 1000 nM | – | – | – | CC(C)[C@@H]1NC(=O)[C@H](CCCCN)NC(=O)[C@@H](Cc2c[nH]c3ccccc23)NC(=O)[C@H](Cc2ccc(O)c(I)c2)NC(=O)[C@@H](NC(=O)[C@H](N)Cc2ccc(N)cc2)CSSC[C@@H](C(=O)N[C@H](C(N)=O)[C@@H](C)O)NC1=O [listing 1 of 2 here] | – | –
– | – | – | – | – | CC(C)[C@@H]1NC(=O)[C@H](CCCCN)NC(=O)[C@@H](Cc2c[nH]c3ccccc23)NC(=O)[C@H](Cc2ccc(O)c(I)c2)NC(=O)[C@@H](NC(=O)[C@H](N)Cc2ccc(N)c(I)c2)CSSC[C@@H](C(=O)N[C@H](C(N)=O)[C@@H](C)O)NC1=O [listing 1 of 2 here] | 58% | 29%
0.63 nM | > 1000 nM | 0.15 nM | 0.23 nM | – | CC(C)[C@@H]1NC(=O)[C@H](CCCCN)NC(=O)[C@@H](Cc2c[nH]c3ccccc23)NC(=O)[C@H](Cc2ccc(O)c(I)c2)NC(=O)[C@@H](NC(=O)[C@H](N)Cc2ccc(N)c(I)c2)CSSC[C@@H](C(=O)N[C@H](C(N)=O)[C@@H](C)O)NC1=O [listing 2 of 2 here] | – | –
– | – | – | – | – | CC(C)[C@@H]1NC(=O)[C@H](CCCCN)NC(=O)[C@@H](Cc2c[nH]c3ccccc23)NC(=O)[C@H](Cc2ccc(O)cc2)NC(=O)[C@@H](NC(=O)[C@H](N)Cc2ccc(N)cc2)CSSC[C@@H](C(=O)N[C@@H](C(N)=O)[C@H](C)O)NC1=O [listing 1 of 2 here] | -11% | 8%
– | – | – | – | – | CC(C)[C@@H]1NC(=O)[C@H](CCCCN)NC(=O)[C@@H](Cc2c[nH]c3ccccc23)NC(=O)[C@H](Cc2ccc(O)c(I)c2)NC(=O)[C@@H](NC(=O)[C@H](N)Cc2ccc(N)cc2)CSSC[C@@H](C(=O)N[C@H](C(N)=O)[C@@H](C)O)NC1=O [listing 2 of 2 here] | 12% | 14%
12 nM | > 1000 nM | – | – | 74 nM | CC(C)[C@@H]1NC(=O)[C@H](CCCCN)NC(=O)[C@@H](Cc2c[nH]c3ccccc23)NC(=O)[C@H](Cc2ccc(O)cc2)NC(=O)[C@@H](NC(=O)[C@H](N)Cc2ccc(N)c(I)c2)CSSC[C@@H](C(=O)N[C@@H](CC(=O)O)C(N)=O)NC1=O [listing 1 of 2 here] | – | –
18.6 nM | > 1000 nM | 1.1 nM | – | – | CC(C)[C@@H]1NC(=O)[C@H](CCCCN)NC(=O)[C@@H](Cc2c[nH]c3ccccc23)NC(=O)[C@H](Cc2ccc(O)cc2)NC(=O)[C@@H](NC(=O)[C@H](N)Cc2ccccc2)CSSC[C@@H](C(=O)N[C@@H](CC(=O)O)C(N)=O)NC1=O | – | –
– | – | – | – | – | CC(C)[C@@H]1NC(=O)[C@H](CCCCN)NC(=O)[C@@H](Cc2c[nH]c3ccccc23)NC(=O)[C@H](Cc2ccc(O)cc2)NC(=O)[C@@H](NC(=O)[C@H](N)Cc2ccc(N)c(I)c2)CSSC[C@@H](C(=O)N[C@H](C(N)=O)[C@@H](C)O)NC1=O [listing 2 of 2 here] | 60% | 35%
1.6 nM | > 1000 nM | 0.08 nM | 2.2 nM | – | CC(C)[C@@H]1NC(=O)[C@H](CCCCN)NC(=O)[C@@H](Cc2c[nH]c3ccccc23)NC(=O)[C@H](Cc2ccc(O)cc2)NC(=O)[C@@H](NC(=O)[C@H](N)Cc2ccc(N)cc2)CSSC[C@@H](C(=O)N[C@H](C(N)=O)[C@@H](C)O)NC1=O [listing 1 of 2 here] | – | –
17 nM | > 1000 nM | – | – | – | CC(C)[C@@H]1NC(=O)[C@H](CCCCN)NC(=O)[C@@H](Cc2c[nH]c3ccccc23)NC(=O)[C@H](Cc2ccc(O)cc2)NC(=O)[C@@H](NC(=O)[C@H](N)Cc2ccc(N)cc2)CSSC[C@@H](C(=O)N[C@@H](C(N)=O)[C@H](C)O)NC1=O [listing 2 of 2 here] | – | –
1.9 nM | > 1000 nM | – | – | 2.9 nM | CC(C)[C@@H]1NC(=O)[C@H](CCCCN)NC(=O)[C@@H](Cc2c[nH]c3ccccc23)NC(=O)[C@H](Cc2ccc(O)c(I)c2)NC(=O)[C@@H](NC(=O)[C@H](N)Cc2ccc(N)c(I)c2)CSSC[C@@H](C(=O)N[C@@H](CC(=O)O)C(N)=O)NC1=O [listing 1 of 2 here] | – | –
– | – | – | – | – | CC(C)[C@@H]1NC(=O)[C@H](CCCCN)NC(=O)[C@@H](Cc2c[nH]c3ccccc23)NC(=O)[C@H](Cc2ccc(O)cc2)NC(=O)[C@@H](NC(=O)[C@H](N)Cc2ccc(N)c(I)c2)CSSC[C@@H](C(=O)N[C@@H](CC(=O)O)C(N)=O)NC1=O [listing 2 of 2 here] | 17% | 12%
– | – | – | – | – | CC(C)[C@@H]1NC(=O)[C@H](CCCCN)NC(=O)[C@@H](Cc2c[nH]c3ccccc23)NC(=O)[C@H](Cc2ccc(O)cc2)NC(=O)[C@@H](NC(=O)[C@H](N)Cc2ccc(N)cc2)CSSC[C@@H](C(=O)N[C@H](C(N)=O)[C@@H](C)O)NC1=O [listing 2 of 2 here] | 47% | 20%
– | – | – | – | – | CC(C)[C@@H]1NC(=O)[C@H](CCCCN)NC(=O)[C@@H](Cc2c[nH]c3ccccc23)NC(=O)[C@H](Cc2ccc(O)c(I)c2)NC(=O)[C@@H](NC(=O)[C@H](N)Cc2ccc(N)c(I)c2)CSSC[C@@H](C(=O)N[C@@H](CC(=O)O)C(N)=O)NC1=O [listing 2 of 2 here] | 55% | 15%
11 nM | > 1000 nM | 14.8 nM | 26 nM | 54 nM | CC(C)[C@@H]1NC(=O)[C@H](CCCCN)NC(=O)[C@@H](Cc2c[nH]c3ccccc23)NC(=O)[C@H](Cc2ccc(O)cc2)NC(=O)[C@@H](NC(=O)[C@H](N)Cc2ccc(N)cc2)CSSC[C@@H](C(=O)N[C@@H](CC(=O)O)C(N)=O)NC1=O [listing 2 of 2 here] | – | –

Compound | IC50 [3] | IC50 [4] | IC50 (Rattus norvegicus [5]) | IC50 (Rattus norvegicus [6]) | IC50 [7] | Inhibition (Rattus norvegicus [1]) | Inhibition (Rattus norvegicus [2])
C[C@H](N)C(=O)NCC(=O)N[C@H]1CSSC[C@@H](C(=O)O)NC(=O)[C@H](CO)NC(=O)[C@H]([C@@H](C)O)NC(=O)[C@H](Cc2ccccc2)NC(=O)[C@H]([C@@H](C)O)NC(=O)[C@H](CCCCN)NC(=O)[C@H](Cc2c[nH]c3ccccc23)NC(=O)[C@H](Cc2ccccc2)NC(=O)[C@H](Cc2ccccc2)NC(=O)[C@H](CC(N)=O)NC(=O)[C@H](CCCCN)NC1=O [SOMATOSTATIN] | – | – | 0.1 nM | 0.2 nM | – | 66% | 30%
